Reference: ChEMBL document CHEMBL5120943, “Discovery of Novel Pyrazolopyrimidines as Potent, Selective, and Orally Bioavailable Inhibitors of ALK2” (ACS Med Chem Lett, 2022)
Values belong to the compound of their own block, whether it stands above or below them. The source made the active and inactive calls. The rule behind the calls is not given here.

Assays:
Activin receptor type-1 [1] = target: T1, Activin receptor type-1 (Homo sapiens, UniProt Q04771); assay: Inhibition of human recombinant N-terminal GST tagged ALK2 (147 to end residues) expressed in baculovirus infected in Sf9 cells assessed as loss of peptide phosphorylation activity using peptide substrate in presence of ATP and measured after 3 hrs by HTRF assay
T1 sequence (Q04771 whole entry): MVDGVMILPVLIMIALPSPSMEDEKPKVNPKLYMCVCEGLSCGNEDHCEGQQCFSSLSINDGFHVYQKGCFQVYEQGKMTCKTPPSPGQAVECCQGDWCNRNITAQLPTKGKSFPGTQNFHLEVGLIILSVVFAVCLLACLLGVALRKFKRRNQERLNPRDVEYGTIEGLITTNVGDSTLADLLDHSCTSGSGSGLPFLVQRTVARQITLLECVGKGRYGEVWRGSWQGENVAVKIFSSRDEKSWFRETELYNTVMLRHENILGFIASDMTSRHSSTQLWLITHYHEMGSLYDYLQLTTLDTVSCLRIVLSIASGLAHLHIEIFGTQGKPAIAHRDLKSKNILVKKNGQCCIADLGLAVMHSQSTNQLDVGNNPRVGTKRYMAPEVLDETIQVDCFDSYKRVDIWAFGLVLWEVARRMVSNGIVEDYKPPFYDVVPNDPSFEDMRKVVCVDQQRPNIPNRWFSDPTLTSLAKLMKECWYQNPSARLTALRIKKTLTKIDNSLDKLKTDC
Procedure, shortened: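 HTRF activity assay measuring loss of ALK2 phosphorylation of a peptide substrate. IC50 values were determined.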

Activin receptor type-1 [2] = target: T1, Activin receptor type-1; assay: Inhibition of ALK2 in human HeLa cells assessed as reduction in BMP-7 induced SMAD1 phosphorylation incubated for 1 hr followed BMP-7 stimulation for 30 mins by HTRF assay; assay type: cell-based
Procedure, shortened: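 HeLa cells were stimulated with BMP7. Inhibition of BMP7-induced SMAD1 phosphorylation was read by HTRF and an IC50 was derived.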

[3] = Volume of distribution at steady state in Sprague-Dawley rat at 3 mg/kg, po or 1 mg/kg, iv measured upto 24 hrs post dose by LC/MS/MS analysis; assay type: ADME, organism-based; details: in vivo
[4] = Cmax in Sprague-Dawley rat at 3 mg/kg, po measured upto 24 hrs post dose by LC/MS/MS analysis; assay type: ADME, organism-based; design: dose 3 mg/kg, time < 24 hrs, route po; details: in vivo
[5] = Half life in Sprague-Dawley rat at 3 mg/kg, po or 1 mg/kg, iv measured upto 24 hrs post dose by LC/MS/MS analysis; assay type: ADME, organism-based; details: in vivo
Hepcidin = target: T2, Hepcidin (Homo sapiens, UniProt P81172); assay: Inhibition of Hepcidin in human Huh-7 cells assessed as inhibition of BMP-7 induced hepcidin production incubated for 16 to 24 hrs by ELISA method; assay type: cell-based
T2 sequence (P81172 whole entry): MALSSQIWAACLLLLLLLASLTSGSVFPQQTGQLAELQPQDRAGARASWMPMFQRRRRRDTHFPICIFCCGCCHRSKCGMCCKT
Procedure, shortened: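 Huh7 liver cells were stimulated with BMP7. Inhibition of secreted hepcidin was measured and an IC50 was derived.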

[6] = Apparent permeability across apical to basolateral side in human Caco-2 cells at 50 uM incubated for 120 mins by LC/MS/MS analysis
[7] = Metabolic stability in human liver microsomes assessed as intrinsic clearance at 1uM and measured upto 30 mins in presence of NADPH by LC/MS analysis; assay type: ADME, Microsome; details: read-out: CLH (converted)
[8] = Protein binding in human plasma assessed as free fraction measured after 2 hrs by LC-MS/MS analysis; assay type: ADME, cell-free
[9] = AUC infinity in Sprague-Dawley rat at 3 mg/kg, po measured upto 24 hrs post dose by LC/MS/MS analysis; assay type: ADME, organism-based; design: time < 24 hrs, dose 3 mg/kg, route po; details: in vivo
[10] = Oral bioavailability in Sprague-Dawley rat at 3 mg/kg measured upto 24 hrs post dose by LC/MS/MS analysis; assay type: ADME, organism-based; details: in vivo
[11] = AUC (0 to 24 hrs) in C57BL/6 mouse plasma at 10 mg/kg, po; assay type: ADME, organism-based; design: time < 24 hr, dose 10 mg/kg, route po
Procedure, shortened: (§1)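 Female C57BL/6 mice were given a single oral dose of 10 mg/kg. Compound concentrations in liver and plasma were measured, and AUC was calculated over 0–24 h.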

Cytochrome P450 1A2 = target: T3, Cytochrome P450 1A2 (Homo sapiens, UniProt P05177); assay: Inhibition of CYP1A2 (unknown origin); assay type: ADME
T3 sequence (P05177 whole entry): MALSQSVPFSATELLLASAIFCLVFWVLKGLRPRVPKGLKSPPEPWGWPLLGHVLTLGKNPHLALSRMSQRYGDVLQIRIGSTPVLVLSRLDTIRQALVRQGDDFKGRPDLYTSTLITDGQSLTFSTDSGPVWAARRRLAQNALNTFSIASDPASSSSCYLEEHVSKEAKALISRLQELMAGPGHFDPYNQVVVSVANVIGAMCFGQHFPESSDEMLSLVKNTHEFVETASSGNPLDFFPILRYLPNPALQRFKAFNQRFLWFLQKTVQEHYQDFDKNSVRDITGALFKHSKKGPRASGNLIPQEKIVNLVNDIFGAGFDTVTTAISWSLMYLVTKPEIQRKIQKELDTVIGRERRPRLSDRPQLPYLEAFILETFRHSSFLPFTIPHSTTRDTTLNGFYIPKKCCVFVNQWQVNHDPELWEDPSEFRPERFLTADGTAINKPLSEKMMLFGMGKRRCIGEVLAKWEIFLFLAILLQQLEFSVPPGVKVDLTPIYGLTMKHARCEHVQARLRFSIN

Mus musculus = assay: In vivo inhibition of ALK2 in C57BL/6 mouse assessed as reduction in hepcidin level in plasma at 10 mg/kg, po measured after 24 hrs post dose; assay type: functional, organism-based
Cytochrome P450 2D6 = Cytochrome P450 2D6 (Homo sapiens, UniProt P10635); assay: Inhibition of CYP2D6 (unknown origin); assay type: ADME
Cytochrome P450 2C19 = Cytochrome P450 2C19 (Homo sapiens, UniProt P33261); assay: Inhibition of CYP2C19 (unknown origin); assay type: ADME
Cytochrome P450 3A4 = Cytochrome P450 3A4 (Homo sapiens, UniProt P08684); assay: Inhibition of CYP3A4 (unknown origin); assay type: ADME
Cytochrome P450 2C8 = target: T4, Cytochrome P450 2C8 (Homo sapiens, UniProt P10632); assay: Inhibition of CYP2C8 (unknown origin); assay type: ADME
T4 sequence (P10632 whole entry): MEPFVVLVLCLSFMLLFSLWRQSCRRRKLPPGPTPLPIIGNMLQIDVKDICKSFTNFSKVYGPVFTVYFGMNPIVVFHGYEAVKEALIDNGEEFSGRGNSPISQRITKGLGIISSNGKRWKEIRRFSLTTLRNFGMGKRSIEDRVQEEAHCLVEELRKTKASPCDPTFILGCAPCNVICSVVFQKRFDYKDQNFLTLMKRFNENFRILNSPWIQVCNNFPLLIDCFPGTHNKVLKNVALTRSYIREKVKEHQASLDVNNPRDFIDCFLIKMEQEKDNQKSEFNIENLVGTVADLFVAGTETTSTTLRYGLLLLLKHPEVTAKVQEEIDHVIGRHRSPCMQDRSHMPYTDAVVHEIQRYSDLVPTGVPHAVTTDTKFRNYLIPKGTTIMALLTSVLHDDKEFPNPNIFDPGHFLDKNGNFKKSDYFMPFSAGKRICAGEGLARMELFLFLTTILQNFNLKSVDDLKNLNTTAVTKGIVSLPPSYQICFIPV

Cytochrome P450 2B6 = target: T5, Cytochrome P450 2B6 (Homo sapiens, UniProt P20813); assay: Inhibition of CYP2B6 (unknown origin); assay type: ADME
T5 sequence (P20813 whole entry): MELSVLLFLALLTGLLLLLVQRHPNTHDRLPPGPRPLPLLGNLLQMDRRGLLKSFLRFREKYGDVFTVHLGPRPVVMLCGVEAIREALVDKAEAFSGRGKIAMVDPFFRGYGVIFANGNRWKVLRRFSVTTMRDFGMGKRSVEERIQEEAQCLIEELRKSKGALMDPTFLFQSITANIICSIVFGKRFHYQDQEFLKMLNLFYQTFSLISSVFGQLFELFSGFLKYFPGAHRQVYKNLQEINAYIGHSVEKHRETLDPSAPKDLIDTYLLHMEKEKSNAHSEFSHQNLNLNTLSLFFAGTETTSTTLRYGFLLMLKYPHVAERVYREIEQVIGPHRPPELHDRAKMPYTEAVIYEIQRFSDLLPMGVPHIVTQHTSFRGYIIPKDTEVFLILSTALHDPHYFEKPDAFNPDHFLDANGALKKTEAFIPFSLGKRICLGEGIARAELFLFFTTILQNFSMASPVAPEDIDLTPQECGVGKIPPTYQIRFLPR

[12] = AUC (0 to 24 hrs) in C57BL/6 mouse liver at 10 mg/kg, po; assay type: ADME, organism-based; design: time < 24 hr, dose 10 mg/kg, route po; procedure, shortened: as §1
Cytochrome P450 2C9 = Cytochrome P450 2C9 (Homo sapiens, UniProt P11712); assay: Inhibition of CYP2C9 (unknown origin); assay type: ADME
[13] = In vivo inhibition of ALK2 in C57BL/6 mouse assessed as reduction in hepcidin level in plasma at 10 mg/kg, po measured after 4 hrs post dose relative to control; assay type: functional
hERG (KCNH2) = hERG (KCNH2) (Homo sapiens, UniProt Q12809); assay: Inhibition of human ERG at 1 uM by patch clamp assay relative to control; assay type: toxicity
Procedure, shortened: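 hERG activity was tested by patch clamp at 1 μM and expressed as percent inhibition.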

Sequence of hERG (KCNH2) (Q12809 whole entry): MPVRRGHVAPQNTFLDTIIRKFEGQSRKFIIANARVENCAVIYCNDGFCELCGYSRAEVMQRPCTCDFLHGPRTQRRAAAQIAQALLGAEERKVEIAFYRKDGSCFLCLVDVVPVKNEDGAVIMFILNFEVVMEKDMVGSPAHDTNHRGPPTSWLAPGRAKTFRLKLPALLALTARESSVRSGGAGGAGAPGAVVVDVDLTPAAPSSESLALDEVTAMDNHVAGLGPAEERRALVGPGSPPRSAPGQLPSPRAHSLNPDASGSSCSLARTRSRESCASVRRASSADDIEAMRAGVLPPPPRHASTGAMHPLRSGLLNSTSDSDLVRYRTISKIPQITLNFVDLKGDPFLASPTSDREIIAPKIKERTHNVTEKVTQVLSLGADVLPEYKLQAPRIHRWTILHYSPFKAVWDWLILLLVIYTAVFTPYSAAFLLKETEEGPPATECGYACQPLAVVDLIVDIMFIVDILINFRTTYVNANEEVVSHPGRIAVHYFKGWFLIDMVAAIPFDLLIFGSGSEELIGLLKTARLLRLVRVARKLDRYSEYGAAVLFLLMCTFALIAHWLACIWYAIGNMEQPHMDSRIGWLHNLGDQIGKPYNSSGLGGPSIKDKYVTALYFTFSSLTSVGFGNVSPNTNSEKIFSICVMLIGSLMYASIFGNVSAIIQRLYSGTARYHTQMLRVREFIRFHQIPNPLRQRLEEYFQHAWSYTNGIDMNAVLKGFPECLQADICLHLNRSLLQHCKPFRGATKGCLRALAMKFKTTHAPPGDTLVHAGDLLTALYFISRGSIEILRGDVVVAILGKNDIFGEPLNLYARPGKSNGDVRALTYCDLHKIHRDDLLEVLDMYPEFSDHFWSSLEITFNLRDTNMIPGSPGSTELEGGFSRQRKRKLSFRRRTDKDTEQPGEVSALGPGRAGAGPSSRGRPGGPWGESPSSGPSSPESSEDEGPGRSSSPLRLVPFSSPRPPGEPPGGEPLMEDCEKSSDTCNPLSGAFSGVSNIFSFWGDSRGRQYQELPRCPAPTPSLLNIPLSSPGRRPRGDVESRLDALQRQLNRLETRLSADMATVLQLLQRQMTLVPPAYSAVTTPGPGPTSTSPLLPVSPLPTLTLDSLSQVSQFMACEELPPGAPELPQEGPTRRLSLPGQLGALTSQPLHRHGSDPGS
Sequence of Cytochrome P450 3A4 (P08684 whole entry): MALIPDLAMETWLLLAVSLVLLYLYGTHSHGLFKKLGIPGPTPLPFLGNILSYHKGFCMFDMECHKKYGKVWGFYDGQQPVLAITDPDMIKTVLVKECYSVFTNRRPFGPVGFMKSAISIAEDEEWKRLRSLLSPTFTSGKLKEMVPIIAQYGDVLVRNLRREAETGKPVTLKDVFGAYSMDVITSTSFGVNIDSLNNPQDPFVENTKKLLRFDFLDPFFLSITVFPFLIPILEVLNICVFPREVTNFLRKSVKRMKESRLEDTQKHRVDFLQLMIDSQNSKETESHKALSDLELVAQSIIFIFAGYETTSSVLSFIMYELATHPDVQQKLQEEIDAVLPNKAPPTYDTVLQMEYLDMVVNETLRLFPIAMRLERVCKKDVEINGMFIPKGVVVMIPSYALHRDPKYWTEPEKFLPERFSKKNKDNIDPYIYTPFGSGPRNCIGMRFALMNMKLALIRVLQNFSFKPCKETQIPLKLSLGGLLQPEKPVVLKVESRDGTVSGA
Sequence of Cytochrome P450 2D6 (P10635 whole entry): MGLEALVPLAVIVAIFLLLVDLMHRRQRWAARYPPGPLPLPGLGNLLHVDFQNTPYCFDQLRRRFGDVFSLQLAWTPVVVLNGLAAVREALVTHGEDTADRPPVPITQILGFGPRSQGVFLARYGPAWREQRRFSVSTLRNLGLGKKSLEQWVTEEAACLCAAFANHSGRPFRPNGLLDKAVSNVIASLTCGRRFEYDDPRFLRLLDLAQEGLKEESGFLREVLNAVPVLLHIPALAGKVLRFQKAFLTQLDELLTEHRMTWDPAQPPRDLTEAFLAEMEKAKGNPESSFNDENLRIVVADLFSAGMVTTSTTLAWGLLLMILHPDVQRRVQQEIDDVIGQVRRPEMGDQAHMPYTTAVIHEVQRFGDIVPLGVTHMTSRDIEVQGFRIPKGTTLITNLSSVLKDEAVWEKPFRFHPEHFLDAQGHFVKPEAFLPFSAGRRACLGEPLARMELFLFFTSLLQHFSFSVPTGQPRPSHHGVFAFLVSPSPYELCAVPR
Sequence of Cytochrome P450 2C19 (P33261 whole entry): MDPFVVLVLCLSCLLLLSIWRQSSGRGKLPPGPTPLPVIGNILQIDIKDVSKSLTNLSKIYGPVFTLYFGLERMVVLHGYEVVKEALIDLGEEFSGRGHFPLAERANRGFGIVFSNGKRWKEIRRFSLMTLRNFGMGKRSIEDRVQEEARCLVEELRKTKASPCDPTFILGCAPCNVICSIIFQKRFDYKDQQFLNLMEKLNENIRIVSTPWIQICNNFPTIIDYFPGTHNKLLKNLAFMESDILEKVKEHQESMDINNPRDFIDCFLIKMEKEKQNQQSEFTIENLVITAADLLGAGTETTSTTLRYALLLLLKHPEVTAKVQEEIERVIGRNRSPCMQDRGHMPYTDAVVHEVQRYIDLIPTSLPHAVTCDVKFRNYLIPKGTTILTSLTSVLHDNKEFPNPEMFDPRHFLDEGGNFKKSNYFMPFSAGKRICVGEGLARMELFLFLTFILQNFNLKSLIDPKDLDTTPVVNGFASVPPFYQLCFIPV
Sequence of Cytochrome P450 2C9 (P11712 whole entry): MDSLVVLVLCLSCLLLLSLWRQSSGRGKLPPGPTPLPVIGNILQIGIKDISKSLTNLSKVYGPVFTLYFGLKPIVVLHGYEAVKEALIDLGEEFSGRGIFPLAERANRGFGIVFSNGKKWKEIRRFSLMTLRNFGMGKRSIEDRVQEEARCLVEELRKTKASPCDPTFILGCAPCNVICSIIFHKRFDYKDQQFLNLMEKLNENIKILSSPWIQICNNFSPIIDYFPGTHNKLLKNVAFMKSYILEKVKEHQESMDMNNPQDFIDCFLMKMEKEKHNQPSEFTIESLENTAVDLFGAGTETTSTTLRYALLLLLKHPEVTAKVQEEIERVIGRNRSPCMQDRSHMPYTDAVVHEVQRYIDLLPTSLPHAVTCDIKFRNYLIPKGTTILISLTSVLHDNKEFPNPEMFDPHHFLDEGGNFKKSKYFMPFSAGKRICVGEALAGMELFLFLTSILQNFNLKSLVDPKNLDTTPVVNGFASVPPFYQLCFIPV

- IC50 (Activin receptor type-1 [1]): 0.0081 µM
SMILES: C[C@@H]1CN(c2ccc(-c3n[nH]c4cnc(N5CCCCC5)nc34)cn2)CCN1

- IC50 (Activin receptor type-1 [1]): 0.0073 µM
- IC50 (Activin receptor type-1 [2]): 0.346 µM
SMILES: COCC(=O)N1C[C@@H](C)N(c2ncc3[nH]nc(-c4ccc(N5CCN[C@H](C)C5)nc4)c3n2)[C@@H](C)C1

- IC50 (Activin receptor type-1 [1]): 0.0013 µM
- IC50 (Activin receptor type-1 [2]): 0.119 µM
SMILES: COC(=O)N1C[C@@H](C)N(c2ncc3[nH]nc(-c4ccc(N5CCN(C)CC5)c(F)c4)c3n2)[C@@H](C)C1

- Vdss [3]: 21.9 L/kg
- IC50 (Activin receptor type-1 [1]): 0.00085 µM
- Cmax [4]: 75 nM
- half-life [5]: 3.1 h
- IC50 (Hepcidin): 0.0073 µM
- Papp A→B at 2 h, 50 µM [6]: 0.6 ×10⁻⁶ cm/s
- CLint scaled at 1 µM [7]: 15 mL/min/kg
- fraction unbound at 2 h [8]: 0.099
- IC50 (Activin receptor type-1 [2]): 0.027 µM
- AUC(0-inf) [9]: 0.441 µM·h
- bioavailability [10]: 49%
SMILES: COC(=O)N1C[C@@H](C)N(c2ncc3[nH]nc(-c4ccc(N5CCN[C@H](C)C5)nc4)c3n2)[C@@H](C)C1

- AUC(0-t) at 24 h [11]: 26.2 µM·h
- IC50 (Cytochrome P450 1A2): > 25 µM
- Vdss [3]: 7.6 L/kg
- IC50 (Activin receptor type-1 [1]): 0.00098 µM
- Cmax [4]: 434 nM
- half-life [5]: 5.7 h
- IC50 (Hepcidin): 0.034 µM
- IC50 (Cytochrome P450 2D6): > 25 µM
- IC50 (Cytochrome P450 2C19): > 25 µM
- IC50 (Cytochrome P450 3A4): > 25 µM
- IC50 (Cytochrome P450 2C8): > 25 µM
- IC50 (Cytochrome P450 2B6): > 25 µM
- Papp A→B at 2 h, 50 µM [6]: 4.5 ×10⁻⁶ cm/s
- AUC(0-t) at 24 h [12]: 376 µM·h
- CLint scaled at 1 µM [7]: 16.7 mL/min/kg
- IC50 (Cytochrome P450 2C9): > 25 µM
- fraction unbound at 2 h [8]: 0.043
- IC50 (Activin receptor type-1 [2]): 0.061 µM
- AUC(0-inf) [9]: 4.05 µM·h
- bioavailability [10]: 85%
SMILES: COC(=O)N1C[C@@H](C)N(c2ncc3[nH]nc(-c4ccc(N5CCN(C)CC5)cc4)c3n2)[C@@H](C)C1
- inhibition (Mus musculus): Active
- inhibition in vivo at 10 mg/kg [13]: 80%
- inhibition at 1 µM (hERG (KCNH2)): < 1%

- IC50 (Activin receptor type-1 [1]): 0.0049 µM
- IC50 (Activin receptor type-1 [2]): 0.212 µM
SMILES: CCOC(=O)N1C[C@@H](C)N(c2ncc3[nH]nc(-c4ccc(N5CCN[C@H](C)C5)nc4)c3n2)[C@@H](C)C1

- IC50 (Hepcidin): 0.058 µM
SMILES: COC(=O)N1C[C@@H](C)N(c2ncc3[nH]nc(-c4ccc(N5CCN(C)CC5)nc4)c3n2)[C@@H](C)C1

- IC50 (Activin receptor type-1 [1]): 0.0064 µM
- IC50 (Activin receptor type-1 [2]): 0.35 µM
SMILES: C[C@@H]1CN(c2ccc(-c3n[nH]c4cnc(N5[C@H](C)CN(C(=O)N(C)C)C[C@@H]5C)nc34)cn2)CCN1
